# Results reported in ChEMBL document CHEMBL4706573, “Synthesis and evaluation of thiophene based small molecules as potent inhibitors of Mycobacterium tuberculosis” (Eur J Med Chem, 2020).
# Activity calls are given as the source filed them. The calls are words filed in the database; no cut-off is given here.
# System: Mycobacterium tuberculosis
# Experiment: Antimycobacterial activity against INH-resistant Mycobacterium tuberculosis mc2497 after 10 to 14 days
# Format: functional, organism-based
# Settings: time 10-14 day
# Method in brief: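 MIC99 determined in whole cells, tested in triplicate with INH as the positive control. Strains were wild-type, pMV306, pMV306-pks13 and INH-resistant mc2 497. Susceptibility was scored relative to the parental strain: S where the MIC99 was at most 2x the parental MIC99.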
row,SMILES,Activity
1,COC(=O)c1ccsc1NC(=O)CCl,inactive
2,COC(=O)c1cc(-c2ccc(C(F)(F)F)cc2)sc1NC(=O)CCl,inactive
3,NNC(=O)c1ccncc1 [ISONIAZID],inactive
4,COC(=O)c1cc(-c2cccc(F)c2)sc1NC(=O)CCl,inactive
5,COC(=O)c1cc(-c2cc3ccccc3s2)sc1NC(=O)CCl,inactive
6,COC(=O)c1cc(-c2ccccc2)sc1NC(=O)CCl,inactive
7,COC(=O)c1cc(-c2ccc(F)cc2)sc1NC(=O)CCl,inactive
8,CCOC(=O)c1cc(-c2ccccc2)sc1NC(=O)CBr,inactive
9,CO[C@H]1/C=C/O[C@@]2(C)Oc3c(C)c(O)c4c(O)c(c(/C=N/N5CCN(C)CC5)c(O)c4c3C2=O)NC(=O)/C(C)=C\C=C\[C@H](C)[C@H](O)[C@@H](C)[C@@H](O)[C@@H](C)[C@H](OC(C)=O)[C@@H]1C [RIFAMPIN],Active
10,COC(=O)c1cc(-c2cc(F)cc(F)c2)sc1NC(=O)CCl,inactive
